According to ChEMBL document CHEMBL1136609, “An adjustable release rate linking strategy for cytotoxin-peptide conjugates” (Bioorg Med Chem Lett, 2003):

Tests used:
Rattus norvegicus [1] = species: Rattus norvegicus; assay: Inhibitory activity against GHRH-stimulated GH release from monolayer cultures of rat pituitary cells; type: functional, cell-based; details: Pituitary gland cell
Outline: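 Monolayer cultures of rat pituitary cells stimulated with GHRH; agonist potency measured as inhibition of GH release, expressed as IC50.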

IMR-32 = assay: Cytotoxic activity against human neuroblastoma IMR32 cells; type: functional, cell-based
Outline: (§1)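 Human neuroblastoma IMR-32 cells (somatostatin receptor/SSTR2 over-expressing) exposed to a range of compound concentrations for 3 days, in quadruplicate; viability read by MTT assay; IC50 taken from dose-response curves.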

[2] = Half-life in rat serum; type: ADME, organism-based
Outline: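 Compounds incubated at 37°C in fresh rat serum; aliquots removed at several time points and analysed by HPLC to estimate half-life.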

Somatostatin receptor = assay: Cytotoxic activity against human neuroblastoma IMR32 cells which over-express somatostatin receptors; type: functional, cell-based; details: imr-32; outline: as §1
[3] = Half-life in phosphate buffer; type: ADME
Outline: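 Incubated in 0.1 M phosphate buffer at 37°C; aliquots taken at various time points and analysed by HPLC to give half-life. The experiment ran for 50 h.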

Rattus norvegicus [4] = species: Rattus norvegicus; assay: Inhibitory activity against GHRH-stimulated GH release from monolayer cultures of rat pituitary cells; na is not active; type: functional, cell-based; details: pituitary gland cell

SMILES	IC50 (Rattus norvegicus [1]) [nM]	half-life [2] [h]	IC50 (IMR-32) [nM]	IC50 (Somatostatin receptor) [nM]	half-life [3] [h]	IC50 (Rattus norvegicus [4])
CCCC[C@H](NC(=O)[C@@H](CO)NC(=O)CN(CCN)C(=O)Oc1cc(/C=C\c2cc(OC)c(OC)c(OC)c2)ccc1OC)C(=O)N[C@H](Cc1ccc(O)cc1)C(=O)N[C@H](CO)C(=O)N[C@@H]1CSSC[C@H](C(=O)N[C@H](C(N)=O)[C@@H](C)O)NC(=O)[C@H]([C@@H](C)O)NC(=O)[C@H](CCCN)NC(=O)[C@@H](Cc2c[nH]c3ccccc23)NC(=O)[C@H](Cc2ccccc2)NC1=O	0.31	4	–	2.79	31	–
CCCC[C@H](NC(=O)[C@@H](CO)NC(=O)CN(CCO)C(=O)O[C@]1(CC)C(=O)OCc2c1cc1n(c2=O)Cc2cc3ccccc3nc2-1)C(=O)N[C@H](Cc1ccc(O)cc1)C(=O)N[C@H](CO)C(=O)N[C@@H]1CSSC[C@H](C(=O)N[C@H](C(N)=O)[C@@H](C)O)NC(=O)[C@H]([C@@H](C)O)NC(=O)[C@H](CCCN)NC(=O)[C@@H](Cc2c[nH]c3ccccc23)NC(=O)[C@H](Cc2ccccc2)NC1=O	0.49	–	–	> 1000	–	–
CCCC[C@H](NC(=O)[C@@H](CO)NC(=O)CN(CCNC)C(=O)O[C@]1(CC)C(=O)OCc2c1cc1n(c2=O)Cc2cc3ccccc3nc2-1)C(=O)N[C@H](Cc1ccc(O)cc1)C(=O)N[C@H](CO)C(=O)N[C@@H]1CSSC[C@H](C(=O)N[C@H](C(N)=O)[C@@H](C)O)NC(=O)[C@H]([C@@H](C)O)NC(=O)[C@H](CCCN)NC(=O)[C@@H](Cc2c[nH]c3ccccc23)NC(=O)[C@H](Cc2ccccc2)NC1=O	0.27	18	–	54.2	123	–
CCCC[C@H](NC(=O)[C@@H](CO)NC(=O)CN(CCN(C)C)C(=O)O[C@]1(CC)C(=O)OCc2c1cc1n(c2=O)Cc2cc3ccccc3nc2-1)C(=O)N[C@H](Cc1ccc(O)cc1)C(=O)N[C@H](CO)C(=O)N[C@@H]1CSSC[C@H](C(=O)N[C@H](C(N)=O)[C@@H](C)O)NC(=O)[C@H]([C@@H](C)O)NC(=O)[C@H](CCCN)NC(=O)[C@@H](Cc2c[nH]c3ccccc23)NC(=O)[C@H](Cc2ccccc2)NC1=O	0.3	59	–	571	–	–
CC[C@@]1(O)C(=O)OCc2c1cc1n(c2=O)Cc2cc3ccccc3nc2-1 [CAMPTOTHECIN]	–	–	–	2.21	–	Not Active

Now from value to compound, other results behind:

IC50 (Rattus norvegicus [1]) [nM]	half-life [2] [h]	SMILES	IC50 (IMR-32) [nM]	IC50 (Somatostatin receptor) [nM]	half-life [3] [h]	IC50 (Rattus norvegicus [4])
0.32	106	CCCC[C@H](NC(=O)[C@@H](CO)NC(=O)CN(CCN)C(=O)O[C@]1(CC)C(=O)OCc2c1cc1n(c2=O)Cc2cc3ccccc3nc2-1)C(=O)N[C@H](Cc1ccc(O)cc1)C(=O)N[C@H](CO)C(=O)N[C@@H]1CSSC[C@H](C(=O)N[C@H](C(N)=O)[C@@H](C)O)NC(=O)[C@H]([C@@H](C)O)NC(=O)[C@H](CCCN)NC(=O)[C@@H](Cc2c[nH]c3ccccc23)NC(=O)[C@H](Cc2ccccc2)NC1=O	374	–	–	–
0.26	72	CCCC[C@H](NC(=O)[C@@H](CO)NC(=O)CN(CCCN)C(=O)O[C@]1(CC)C(=O)OCc2c1cc1n(c2=O)Cc2cc3ccccc3nc2-1)C(=O)N[C@H](Cc1ccc(O)cc1)C(=O)N[C@H](CO)C(=O)N[C@@H]1CSSC[C@H](C(=O)N[C@H](C(N)=O)[C@@H](C)O)NC(=O)[C@H]([C@@H](C)O)NC(=O)[C@H](CCCN)NC(=O)[C@@H](Cc2c[nH]c3ccccc23)NC(=O)[C@H](Cc2ccccc2)NC1=O	–	> 1000	–	–
